Laboratory results published in ChEMBL document CHEMBL1122401, “Synthesis and pharmacological activity of 6-[(E)-2-(2,6,6-trimethyl-1-cyclohexen-1-yl)ethen-1-yl]- and 6-(1,2,3,4-tetrahydro-1,1,4,4-tetramethyl-6-naphthyl)-2-naphthalenecarboxylic acids” (1983).

Columns and labels:
[1] = Relative activity as reciprocal of the ratio of ED50 (retinoid) / ED50 (retinoic acid) when control was 3 x 10e-11; format: functional
Cricetinae gen. sp. [2] = assay: Reversal of keratinization process in hamster tracheal organ culture at concentration of 10e-10 M expressed as percent of active cultures out of 13 cultures; format: functional, Trachea
[3] = molecular target: T1, Ornithine decarboxylase (Mus musculus) (UniProt P00860); assay: Percent inhibition of induction of ODC(ornithine decarboxylase) by TPA in mouse skin at a dose of 1.7 nmol
T1 sequence (whole entry): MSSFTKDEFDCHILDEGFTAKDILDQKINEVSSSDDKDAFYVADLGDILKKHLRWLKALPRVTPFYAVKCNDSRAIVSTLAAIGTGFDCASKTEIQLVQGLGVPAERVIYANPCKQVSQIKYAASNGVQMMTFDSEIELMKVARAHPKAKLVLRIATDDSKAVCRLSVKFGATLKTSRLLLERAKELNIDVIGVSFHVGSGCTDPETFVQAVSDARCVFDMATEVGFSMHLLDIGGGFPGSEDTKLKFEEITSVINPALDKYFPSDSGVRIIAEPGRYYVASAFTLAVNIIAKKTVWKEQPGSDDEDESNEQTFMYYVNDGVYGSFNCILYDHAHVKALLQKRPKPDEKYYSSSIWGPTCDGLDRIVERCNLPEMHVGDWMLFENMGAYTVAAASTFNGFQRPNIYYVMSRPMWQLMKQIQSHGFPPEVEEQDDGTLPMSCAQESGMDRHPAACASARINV
Outline: (§1)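 ODC induction by the tumour-promoting phorbol ester TPA, measured in mouse dorsal epidermis. Retinoid was tested at 1.7 or 17 nmol dose levels. Activity is expressed as a percentage of that of retinoic acid at the same dose.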

Cricetinae gen. sp. [4] = assay: Reversal of keratinization process in hamster tracheal organ culture at concentration of 10e-9 M expressed as percent of active cultures out of 12 cultures; format: functional, Trachea
Cricetinae gen. sp. [5] = assay: Reversal of keratinization process in hamster tracheal organ culture at concentration of 10e-11 M expressed as percent of active cultures out of 5 cultures; format: functional, Trachea
Cricetinae gen. sp. [6] = assay: Reversal of keratinization process in hamster tracheal organ culture at concentration of 10e-8 M expressed as percent of active cultures out of 7 cultures; format: functional, Trachea
[7] = Relative activity as reciprocal of the ratio of ED50 (retinoid) / ED50 (retinoic acid) when control was 6 x 10e-12; format: functional
[8] = molecular target: T1, Ornithine decarboxylase (Mus musculus); assay: Percent inhibition of induction of ODC(ornithine decarboxylase) by TPA in mouse skin at a dose of 17.0 nmol; outline: as §1
[9] = Relative activity as reciprocal of the ratio of ED50 (retinoid) / ED50 (retinoic acid) when control was 7 x 10e-12; format: functional
Cricetinae gen. sp. [10] = assay: Reversal of keratinization process in hamster tracheal organ culture at concentration of 10e-10 M expressed as percent of active cultures out of 22 cultures; format: functional, Trachea
Cricetinae gen. sp. [11] = assay: Reversal of keratinization process in hamster tracheal organ culture at concentration of 10e-12 M expressed as percent of active cultures out of 15 cultures; format: functional, Trachea
Cricetinae gen. sp. [12] = assay: Reversal of keratinization process in hamster tracheal organ culture at concentration of 10e-9 M expressed as percent of active cultures out of 7 cultures; format: functional, Trachea
Cricetinae gen. sp. [13] = assay: Reversal of keratinization process in hamster tracheal organ culture at concentration of 10e-11 M expressed as percent of active cultures out of 22 cultures; format: functional, Trachea

Row | Compound | Ratio [1] | Active culture (Cricetinae gen. sp. [2]) [%] | inhibition [3] [%] | Active culture (Cricetinae gen. sp. [4]) [%] | Active culture (Cricetinae gen. sp. [5]) [%] | Active culture (Cricetinae gen. sp. [6]) [%] | Ratio [7] | inhibition [8] [%] | Ratio [9] | Active culture (Cricetinae gen. sp. [10]) [%] | Active culture (Cricetinae gen. sp. [11]) [%] | Active culture (Cricetinae gen. sp. [12]) [%] | Active culture (Cricetinae gen. sp. [13]) [%]
1 | CC1=C(/C=C/C(C)=C/c2ccc(C(=O)O)cc2)C(C)(C)CCC1 | 1 | – | – | – | – | – | – | – | – | – | – | – | –
2 | CC1=C(/C=C/c2ccc3cc(C(=O)O)ccc3c2)C(C)(C)CCC1 | – | 46 | 30 | 92 | 20 | 100 | 0.4 | 48 | – | – | – | – | –
3 | CC1(C)CCC(C)(C)c2cc(-c3ccc4cc(C(=O)O)ccc4c3)ccc21 | – | – | 56 | – | – | – | – | 80 | > 10 | 95 | 27 | 100 | 77
